Converted amounts (≈) assume the structure as drawn. The source made the active and inactive calls. No cut-off for these calls is given here.
Assays:
Myzus persicae [1] = test: Insecticidal activity against Myzus persicae (green peach aphid) at 25 degC; assay type: functional; details: read-out: LD50 (the source's name)
Brevicoryne brassicae = test: Insecticidal activity against Brevicoryne brassicae (cabbage aphids) measured in field test; assay type: functional, organism-based
Procedure, shortened: (§1)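 Field trials against aphids in northern, middle and southern China used 10% WP and 20% SC formulations. The design was a randomized complete block with five treatments, applied with a hand sprayer. Untreated cabbage or rice served as the control, and imidacloprid 10% WP was the reference.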

Myzus persicae [2] = test: Insecticidal activity against Myzus persicae (green peach aphid) measured in field test; assay type: functional, organism-based; procedure, shortened: as §1

Structure (SMILES)	LC50 (Myzus persicae [1])	Activity (Brevicoryne brassicae)	Activity (Myzus persicae [2])
CC/C=N/N(CC)/C(N)=N/[N+](=O)[O-]	523 µg/mL (≈ 2790 µM)	Active	Active
CC(C)/C=N/N(Cc1ccc(Cl)nc1)/C(N)=N/[N+](=O)[O-]	92.5 µg/mL (≈ 310 µM)	Active	Active
N/C(=N\[N+](=O)[O-])N(Cc1ccc(Cl)nc1)/N=C/c1ccco1	345 µg/mL (≈ 1070 µM)	Active	Active
CCCCN(/N=C/c1cccc(OC)c1)/C(N)=N/[N+](=O)[O-]	1800 µg/mL (≈ 6130 µM)	Active	Active
CCC/C=N/N(CCCC)/C(N)=N/[N+](=O)[O-]	367 µg/mL (≈ 1600 µM)	Active	Active
C=CCN(/N=C/c1ccc(C)cc1)/C(N)=N/[N+](=O)[O-]	744 µg/mL (≈ 2850 µM)	Active	Active
C=CCN(/N=C/c1ccccc1Cl)/C(N)=N/[N+](=O)[O-]	362 µg/mL (≈ 1290 µM)	Active	Active
CCCCN(/N=C/c1ccccc1)/C(N)=N/[N+](=O)[O-]	1800 µg/mL (≈ 6820 µM)	Active	Active
C=CCN(/N=C/CCCC)/C(N)=N/[N+](=O)[O-]	400 µg/mL (≈ 1760 µM)	Active	Active
C=C/C=N/N(CCCC)/C(N)=N/[N+](=O)[O-]	328 µg/mL (≈ 1540 µM)	Active	Active
N/C(=N\[N+](=O)[O-])N(Cc1ccc(Cl)nc1)/N=C/c1ccc(F)cc1	1450 µg/mL (≈ 4130 µM)	Active	Active
O=[N+]([O-])/N=C1\NCCN1Cc1ccc(Cl)nc1 [IMIDACLOPRID]	24.2 µg/mL (≈ 94.7 µM)	Active	Active
CC/C=N/N(CCC)/C(N)=N/[N+](=O)[O-]	283 µg/mL (≈ 1410 µM)	Active	Active
COc1ccc(/C=N/N(Cc2ccccc2)/C(N)=N/[N+](=O)[O-])cc1	3840 µg/mL (≈ 11700 µM)	Active	Active
N/C(=N\[N+](=O)[O-])N(Cc1ccc(Cl)nc1)/N=C/c1ccccc1[N+](=O)[O-]	357 µg/mL (≈ 946 µM)	Active	Active
CCCCCC/C=N/N(Cc1ccc(Cl)nc1)/C(N)=N/[N+](=O)[O-]	25.5 µg/mL (≈ 74.7 µM)	Active	Active
CCCC/C=N/N(Cc1ccc(Cl)nc1)/C(N)=N/[N+](=O)[O-] [GUADIPYR]	25.3 µg/mL (≈ 81 µM)	Active	Active
CCC/C=N/N(Cc1ccc(Cl)nc1)/C(N)=N/[N+](=O)[O-]	21 µg/mL (≈ 70.3 µM)	Active	Active
CCCCN(/N=C/c1ccc(C)cc1)/C(N)=N/[N+](=O)[O-]	1080 µg/mL (≈ 3880 µM)	Active	Active
CCN(/N=C/c1ccc(C)cc1)/C(N)=N/[N+](=O)[O-]	1020 µg/mL (≈ 4110 µM)	Active	Active
